# SENP8 block-1 – inhibitors of human SENP8 protease; Q96LD8; purified SENP8, Z-RLRGG-aminoluciferin cleavage, luminescence; inhibition, % at 10 µM; actives 1.2% (n = 330,000); in the data active = inhibition above about 50%
# SENP7 inh – blocks the human protease SENP7. Q9BQF6. recombinant SENP7, Z-RLRGG-aminoluciferin luminescence, 40 min. inhibition, % at 5 µM. actives 1.5% (n = 330,000). AID 434973;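 active = inhibition above about 50% at the single test dose, limit read from the data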;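 also: plate controls were DMSO with enzyme for no effect and no enzyme buffer wells for full effect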
# SENP1 FRET inh – blocks the human SENP1 SUMO protease catalytic domain. recombinant SENP1 catalytic domain, CyPet-SUMO1-YPet FRET cleavage. actives 0.21% (n = 360,000). Q9P0U3. inhibition, % at 10 µM;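 active = inhibition at least 30% at 10 µM, raw YFP signal under a set limit, fluorescence ratio 0.5 to 1.5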;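 also: 0% = enzyme with DMSO and 100% = no enzyme wells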
# Target sequence (Q9P0U3 419-644 limits assumed): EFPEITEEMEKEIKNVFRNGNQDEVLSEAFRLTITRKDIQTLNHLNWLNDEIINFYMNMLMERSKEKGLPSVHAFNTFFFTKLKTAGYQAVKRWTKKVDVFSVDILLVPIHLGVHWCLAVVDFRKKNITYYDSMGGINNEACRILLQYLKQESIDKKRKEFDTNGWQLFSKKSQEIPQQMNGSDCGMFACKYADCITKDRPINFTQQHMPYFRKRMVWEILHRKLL
#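 Controls: no-enzyme wells low, DMSO-plus-enzyme wells high control. Test system: human recombinant His6-tagged SENP1 catalytic domain enzyme. Reagent: SFCypet-SUMO1-SFYpet FRET protein substrate, 25 nM final. Doses: one dose per compound, 10 µM, 0.5% DMSO. Detection: FRET, CFP and YFP emission. Timing: 50 min reaction at room temperature.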
# SENP6 inh – SENP6 protease inhibition; inhibition, % at 10 µM; actives 1.8% (n = 330,000); Q9GZR1; AID 2599; Recombinant SENP6 catalytic domain, aminoluciferin luminescence;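 active = inhibition above about 50% at the single tested dose, limit read from the data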;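 also: plate controls were DMSO wells with enzyme for no effect and DMSO wells lacking enzyme for full effect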
# SENP8 block-2 – blocks human SENP8 cleavage of Nedd8 substrate | recombinant SENP8, Nedd8 substrate fluorescence | inhibition, % at 20 µM | actives 0.64% (n = 360,000); in the data active = inhibition mostly above about 40%, no sharp cut-off; inactive = mostly below about 27%
# SENP8 conf – confirmation of human SENP8 protease inhibitors; actives 40% (n = 6,200); shares compounds with SENP7 inh; Recombinant SENP8, Z-RLRGG-aminoluciferin luminescence, 60 min; inhibition, % at 12.5 µM;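 active = mean inhibition across replicates above about 50%, limit read from the data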
# SENP6 conf – confirmation of human SENP6 protease inhibitors; shares compounds with SENP7 inh; recombinant SENP6, Z-RLRGG-aminoluciferin luminescence; inhibition, % at 12.5 µM; actives 58% (n = 6,200); AID 488915
# SENP7 confirm – human SENP7 inhibition, confirmed; shares compounds with SENP7 inh; recombinant SENP7, Z-RLRGG-aminoluciferin luminescence, 40 min; inhibition, % at 12.5 µM; actives 69% (n = 6,200); AID 488917
# Casp3 SENP sel – inhibits human caspase-3 in SENP selectivity test; shares compounds with SENP7 inh; AID 488918; actives 60% (n = 6,200); inhibition, % at 12.5 µM; purified caspase-3, Z-DEVD-aminoluciferin luminescence, 60 min;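 active = mean inhibition above about 50%, limit read from the data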;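 also: plate controls were enzyme with DMSO for no effect and wells without caspase-3 for full effect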
# Target sequence (P42574 28-227 limits assumed): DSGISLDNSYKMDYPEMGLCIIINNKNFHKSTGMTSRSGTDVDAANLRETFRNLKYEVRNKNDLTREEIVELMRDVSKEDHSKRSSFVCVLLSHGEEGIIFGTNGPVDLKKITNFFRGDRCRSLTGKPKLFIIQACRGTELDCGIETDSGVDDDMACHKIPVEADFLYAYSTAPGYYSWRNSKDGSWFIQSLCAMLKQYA
# SENP luc ctr – counter-screen for SENP inhibitors: luminescence interference. shares compounds with SENP7 inh. Pre-incubated SENP8/Z-RLRGG-aminoluciferin, luciferase luminescence interference. inhibition, % at 12.5 µM. actives 39% (n = 6,200). AID 488919;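 active = mean inhibition above about 50% when retested at one dose, limit read from the data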;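 also: plate controls were DMSO wells with completed reaction for no effect and substrate without enzyme for full effect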
# Active calls of the source: *; i = inactive; / = no result shown. Shown are actives, neighbours in structure and some others; about 2.5% of the full set was active somewhere.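 The calls were made as follows, unless noted: active = mean inhibition above about 50% in the one-dose retest (limit read from the data); inactive = the rest.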
SMILES,SENP8 block-1,SENP7 inh,SENP1 FRET inh,SENP6 inh,SENP8 block-2,SENP8 conf,SENP6 conf,SENP7 confirm,Casp3 SENP sel,SENP luc ctr
Cc1ccc(NC(=O)c2cnn(-c3ccccc3)c2C)cc1,46,67*,0,66*,13,67*,64*,89*,70*,20
Cc1nc2oc3ccccc3c(=O)c2cc1C(=O)O,-4,-7,7,7,-1,/,/,/,/,/
O=C(O)C(O)C(O)c1nc2ccccc2[nH]1 (stereo not given),-4,9,0,-10,15,/,/,/,/,/
COC(=O)c1ccc(COn2nnc3ccccc32)cc1,37,52*,-2,56*,13,34,32,76*,70*,34
O=c1oc2c(CN3CCCCC3)c(O)ccc2cc1-c1nc2ccccc2[nH]1,/,/,-25,/,-250,/,/,/,/,/
COC(=O)c1sccc1NC(=O)CC1NCCNC1=O (stereo not given),-4,-8,2,-11,18,/,/,/,/,/
CCc1ccc(/C=C2/SC(=S)N(CCC(=O)Nc3cccc(C(=O)O)c3)C2=O)cc1,79*,52*,3,38,21*,28,24,22,32,17
COc1ccc(Cn2c(C3CC3)nc3ccc(NC(C)=O)cc3c2=O)cc1,46,67*,0,73*,-15,70*,68*,90*,73*,42
CS/C(N)=N/N=C/c1cc(C)ccc1O,54*,63*,-2,-2,17,39,60*,85*,64*,66*
CC1=NN(C(N)=S)C(=O)C1N=Nc1ccc([N+](=O)[O-])cc1 (stereo not given),87*,89*,5,90*,26,26,5,-3,-4,-8
N/C(=N\N=C\c1ccc2c(c1)OCO2)c1nonc1N,95*,98*,-1,95*,16,95*,96*,101*,96*,64*
CCOC(=O)N1CCN(C(=O)c2ccc(OC(C)=O)cc2)CC1,3,6,4,-8,7,/,/,/,/,/
Cc1ccc(O)c(/C=N/NC(=O)c2[nH]ncc2Br)c1,89*,93*,2,77*,11,25,21,39,38,42
O=C(Nc1ccc(O)cc1)C1CCCO1 (stereo not given),-3,60*,0,-4,5,6,10,9,4,3
O=c1c2cc(F)ccc2sn1-c1ccccc1,75*,22,1,84*,5,83*,84*,96*,88*,77*
O=C1c2ccccc2C(=O)C12OC2c1cccc2ccccc12 (stereo not given),53*,0,1,87*,93*,72*,88*,78*,3,10
COCc1cccc(-c2csc(C(C)(NC(C)=O)c3ccc(OC)cc3)n2)c1 (stereo not given),/,/,4,/,22,/,/,/,/,/
CC(C)n1c(SCC(=O)Nc2nncs2)nnc1-c1ccco1,-6,12,/,-5,/,/,/,/,/,/
CCOc1ccc(NC(=O)Cc2ccc(S(=O)(=O)N3CCCCC3)cc2)cc1OCC,8,3,2,0,2,/,/,/,/,/
O=c1c2oc3ccccc3c2ncn1Cc1ccc(F)cc1,-6,-10,-1,-27,4,/,/,/,/,/
CC(=O)c1cccc(CN2CCC(C(=O)Nc3cccc(-c4ccn[nH]4)c3)CC2)c1,-8,-10,2,-8,4,/,/,/,/,/
N/C(=N/OC(=O)c1cccc([N+](=O)[O-])c1)c1cccc([N+](=O)[O-])c1,-10,-5,1,-19,26,/,/,/,/,/
CC(C)c1cccc(C(C)C)c1NC(=O)CCN1C(=O)NC2(CCCC2)C1=O,1,7,1,8,9,/,/,/,/,/
CC(=O)Nc1nc2cc3c(cc2s1)OCCO3,61*,79*,-3,77*,4,78*,76*,94*,89*,74*
O=C(/C(N=Nc1cccc([N+](=O)[O-])c1)=C(/O)c1ccc(Br)cc1)C(F)(F)F,-10,1,5,-7,29,/,/,/,/,/
SMILES,SENP8 block-1,SENP7 inh,SENP1 FRET inh,SENP6 inh,SENP8 block-2,SENP8 conf,SENP6 conf,SENP7 confirm,Casp3 SENP sel,SENP luc ctr
Nc1c(-c2ccc(Cl)cc2)nnn1-c1ccccc1,19,47,0,51*,20,35,30,65*,50*,2
O=C(NC(=S)Nc1ccc(Cc2ccncc2)cc1)c1ccc(F)cc1,-2,3,0,-14,9,/,/,/,/,/
Cc1sc(NC(=O)c2ccco2)nc1-c1ccccc1,26,7,2,51*,-381,47,44,72*,33,61*
CCc1nc2oc3ccc(C)cc3c(=O)c2cc1C(=O)OC,/,/,-11,/,-22,/,/,/,/,/
COc1ccc(C(=O)Nc2sc3c(c2C#N)CCN(C(C)=O)C3)cc1,4,6,-28,79*,-362,-21,-16,-5,-7,-4
CSc1ccccc1CNC(=O)C1(C)CCCN1CC(C)C (stereo not given),/,/,-4,/,5,/,/,/,/,/
COc1ccc(-c2nnc(-c3cc4ccccc4oc3=O)o2)cc1,-8,3,-71,-7,-349,/,/,/,/,/
O=S(=O)(/N=C(/c1ccccc1)N1CCOCC1)c1ccc(F)cc1,-11,-12,2,-8,8,/,/,/,/,/
O=C1C(Nc2ccccc2)=C/C(=N/S(=O)(=O)c2cccs2)c2ccccc21,/,/,2,/,83*,/,/,/,/,/
O=C(/C=C/Nc1ccc(F)cc1)c1cccs1,89*,92*,-58,93*,-221,89*,98*,102*,96*,67*
Cc1c(C(=O)Nc2ccc3c(c2)OCCO3)cnn1C,-21,-5,0,-13,6,/,/,/,/,/
Cc1nc(C)c(-c2ccccc2)c(=O)[nH]1,-9,11,3,-27,11,/,/,/,/,/
COc1cccc(NC(=O)C(=S)NC2CCCCC2)c1,10,52*,1,-26,19,59*,65*,84*,48,33
O=C(CCn1c(=O)oc2ccccc21)NCCN1CCc2ccccc2C1,0,12,-3,-8,11,/,/,/,/,/
CCCSc1nc2c(cnn2-c2ccccc2)c(=O)n1N,22,36,1,31,6,/,/,/,/,/
O=C(COC(=O)c1ccc(O)cc1O)Nc1nnc(-c2ccccc2)o1,-7,-4,0,-11,-6,/,/,/,/,/

# Source: PubChem BioAssay
